The values that follow come from ChEMBL document CHEMBL4765360, “Design, synthesis and biological evaluation of novel potent STAT3 inhibitors based on BBI608 for cancer therapy” (Eur J Med Chem, 2020).

The term IC50 denotes the point on the concentration scale where inhibition reaches its midpoint.

Each structure is given as a SMILES string. Calls of active or inactive are those of the source. The calls are words filed in the database; no cut-off is given here.

For test [1], the system named is MDA-MB-231. The test can be described thus: Induction of cell cycle arrest in human MDA-MB-231 cells assessed as increase in S phase accumulation incubated for 24 hrs by PI staining based flow cytometry analysis. The format is functional. As to conditions: dose 1-4 µM.
The test system of test [2] is MDA-MB-231. The test is described as follows: Antitumor activity against human MDA-MB-231 cells xenografted in BALB/c mouse assessed as reduction in tumor growth at 5 mg/kg, ip administered once daily for 21 days and measured on day 21 relative to control. The format is functional. Conditions: MDA-MB-231, ip, 504 h, time 21 day, read-out: TGI. A digest of the protocol: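 Female BALB/c nude mice, 5 weeks old (16–18 g), were given 5×10^6 MDA-MB-231 cells subcutaneously. At ~50 mm³, mice were randomized to three groups (n=6): vehicle, 5 or 10 mg/kg i.p. daily for 21 days. Tumor volume (length×width²/2) was measured every 3 days and body weight recorded. Tumors were excised and weighed at the end. TGI derived versus control; mean ± SEM.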
(In general: In xenograft studies the graft and the host belong to different species.)

Another test deals with MDA-MB-468. The test is described as follows: Antiproliferative activity against human MDA-MB-468 cells overexpressing STAT3 assessed as reduction in cell growth incubated for 48 hrs by CCK-8 assay. As to conditions: MDA-MB-468, 48 h. In kind it is functional, cell-based. In a few lines:
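Cells seeded at 5000-7000/well and allowed to settle for 8 h at 37 °C, 5% CO2. Graded compound concentrations were then added in triplicate (DMSO <0.1%) for 48 h. Medium was replaced with 10% CCK-8 for 4 h (MDA-MB-231, MDA-MB-468) or 1 h (HepG2), and A450 was read. IC50 is mean ± SD of at least three independent experiments. HepG2 was grown in high-glucose DMEM with 10% FBS.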
Background: Tetrazolium assays rely on reduction of a dye to a coloured formazan, in cell work by metabolically active cells.

In test [3] the test system is MDA-MB-231. The test can be described thus: Effect on STAT3 expression in human MDA-MB-231 cells at 0.75 to 3 uM incubated for 24 hrs by Western blot analysis. The format is functional, cell-based. Conditions: dose 0.75-3 µM. In a few lines:
(§1)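 MDA-MB-231 cells treated with a range of concentrations for 24 h. RIPA lysates with PMSF, 40 µg protein/lane, on 10% SDS-PAGE, then PVDF. Blocked in 5% milk/TBST for 2 h. Primary antibodies to STAT3, p-STAT3(Y705), STAT1, p-STAT1(Y701), c-Myc and Cyclin D1 overnight at 4 °C; GAPDH as loading control. HRP secondary for 1 h; ECL detection.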
(In western blotting, separated proteins are transferred to a membrane and probed.)

In test [4] the test system is MDA-MB-231. The test is described as follows: Induction of apoptosis in human MDA-MB-231 cells assessed as early apoptotic cells at 2 uM incubated for 24 hrs by annexin V-FITC and PI staining based flow cytometry analysis (reference value: 2.69 %). In kind it is functional.
Test [5] addresses T1, Signal transducer and activator of transcription 3 (Homo sapiens, UniProt P40763). The test can be described thus: Displacement of 5-FAM-GpYLPQTV-NH2 from His-tagged STAT3 (unknown origin) (127 to 722 residues) incubated for 30 mins followed by fluorescent peptide probe addition and measured after 1 hr by fluorescence polarization based competition binding assay.
Test [6] concerns the target T1, Signal transducer and activator of transcription 3. The test is described as follows: Inhibition of STAT3 in human MDA-MB-231 cells assessed as reduction in STAT3 Y705 phosphorylation incubated for 24 hrs by Western blot analysis. The format is cell-based. As to conditions: dose 0.75-3 µM. A digest of the protocol:
as §1

Test [7] concerns MDA-MB-231. The test is described as follows: Induction of apoptosis in human MDA-MB-231 cells assessed as necrotic cells at 2 uM incubated for 24 hrs by annexin V-FITC and PI staining based flow cytometry analysis (reference value: 0.23 %). In kind it is functional.

T1 sequence (P40763 whole entry, the tested form may be a part): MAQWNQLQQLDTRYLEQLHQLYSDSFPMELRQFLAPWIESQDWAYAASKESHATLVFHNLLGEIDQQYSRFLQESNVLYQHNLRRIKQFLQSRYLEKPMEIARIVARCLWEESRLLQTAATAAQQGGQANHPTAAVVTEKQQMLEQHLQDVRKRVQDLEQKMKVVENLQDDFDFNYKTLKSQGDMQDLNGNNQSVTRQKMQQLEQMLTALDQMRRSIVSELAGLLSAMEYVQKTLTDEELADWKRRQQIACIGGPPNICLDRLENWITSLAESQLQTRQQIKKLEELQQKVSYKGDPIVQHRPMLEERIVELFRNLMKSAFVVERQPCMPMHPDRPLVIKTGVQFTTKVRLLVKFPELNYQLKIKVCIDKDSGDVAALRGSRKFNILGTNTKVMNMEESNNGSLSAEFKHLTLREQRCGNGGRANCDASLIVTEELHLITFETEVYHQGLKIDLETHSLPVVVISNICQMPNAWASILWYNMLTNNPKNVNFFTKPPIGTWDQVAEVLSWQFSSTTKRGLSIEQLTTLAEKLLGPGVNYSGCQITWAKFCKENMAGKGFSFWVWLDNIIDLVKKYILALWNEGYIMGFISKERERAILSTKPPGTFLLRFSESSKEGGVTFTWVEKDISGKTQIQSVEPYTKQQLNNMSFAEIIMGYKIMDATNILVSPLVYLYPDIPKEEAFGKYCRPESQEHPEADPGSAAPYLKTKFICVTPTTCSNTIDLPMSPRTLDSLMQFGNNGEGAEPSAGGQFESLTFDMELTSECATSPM

Turning to `COc1ccc(NC2=CC(=O)c3cc(C(C)=O)oc3C2=O)cc1`, the Activity result with MDA-MB-231 [1] was “Dose-dependent effect”; in the test with MDA-MB-231 [4], 4.69%; in the test with MDA-MB-231 [7], 0.38%. For the same compound, the inhibition in vivo at 5 mg/kg/day in the test with MDA-MB-231 [2] was 8.42%. The IC50 in the test with MDA-MB-468 turned out to be 770 nM; in test [5], 5.18 µM. Moreover, the result with MDA-MB-231 [3] was inactive. For the same compound, the inhibition result in test [5] (time 1.5 hrs) and in test [6] was “Dose-dependent effect” each time.
